Measured values of several laboratories.
Each line is one published result; the experiments were not run side by side.
Target: Calcium/calmodulin-dependent protein kinase kinase 1 (CAMKK1, Homo sapiens, UniProt Q8N5S9)

Compound	test	setting	measurement	value
Cc1nn(C)cc1-c1nc2c(N3CCN(Cc4ccc(Cl)cc4)CC3)c(Cl)cnc2[nH]1	binding, competition with immobilised ligand	1 µM	remaining binding	100%
N#CC1(c2ccccn2)CCN(Cc2cc(C(=O)O)c(=O)n3ccccc23)CC1	cell-free assay, competition with immobilised ligand	1 µM	remaining binding	100%
CC(C)(C)c1cc(C=C(C#N)C#N)cc(Br)c1O	enzyme activity, inhibitor	0.5 µM	remaining activity	120%
Nc1ncc(-c2nc(N3CCOCC3)nc(N3CCOCC3)n2)c(C(F)F)n1	binding, competition with immobilised ligand	10 µM	remaining binding	70%
COc1ncccc1-c1cnn2ccc(N3CCN(C(=O)OC(C)C)CC3)nc12	binding, competition with immobilised ligand	1 µM	remaining binding	77%
O=c1[nH]c2ccccc2n1C1CCN(Cc2ccc(-c3[nH]c4cc5ncnc5cc4nc3-c3ccccc3)cc2)CC1	cell-free assay	0.5 µM	remaining signal	117%
Cn1cc(-c2cccc(N3CCc4c(sc5c4CC(C)(C)C5)C3=O)c2CO)cc(Nc2ccncn2)c1=O	enzyme activity, inhibitor	1 µM	inhibition	4%
Cn1cncc1[C@](O)(COc1ccc(C#N)cc1-c1ccc(OC(F)(F)F)cc1)c1ccc(C#N)cc1	cell-free assay, competition with immobilised ligand	1 µM	remaining binding	77%
